Rtt109 Vps75: inhibitors of Candida albicans Rtt109/Vps75 histone acetyltransferase | inhibition, % at 34.9 µM | AID 540336 | purified Rtt109/Vps75, ThioGlo CoA-SH fluorescence, 4 h | actives 0.16% (n = 330,000) | Q5AAJ8;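 active = inhibition of at least 50% in every replicate; inconclusive = best replicate reaches 50% inhibition but some replicates fall short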
Target sequence (Q5AAJ8 whole entry, looked up): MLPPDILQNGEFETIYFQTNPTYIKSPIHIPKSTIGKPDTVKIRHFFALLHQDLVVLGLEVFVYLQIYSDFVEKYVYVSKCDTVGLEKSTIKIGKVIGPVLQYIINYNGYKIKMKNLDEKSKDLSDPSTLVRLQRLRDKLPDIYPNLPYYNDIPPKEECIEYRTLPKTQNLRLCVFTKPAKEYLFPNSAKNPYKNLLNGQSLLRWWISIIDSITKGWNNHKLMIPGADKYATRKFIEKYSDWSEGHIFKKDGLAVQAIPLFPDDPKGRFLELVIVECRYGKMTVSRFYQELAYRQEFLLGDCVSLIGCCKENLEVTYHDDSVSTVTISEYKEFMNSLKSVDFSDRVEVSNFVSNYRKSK
PfHsp90 set2: reduces growth (ATP signal) of yeast expressing P. falciparum Hsp90; actives 0.32% (n = 310,000); AID 504621; S. cerevisiae expressing PfHsp90, BacTiter-Glo ATP, 48 h; yeast lacking PDR1 and PDR3 efflux regulators; inhibition, % at 9.4 µM;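 active = every replicate shows inhibition above about 80%, whatever the replicate mean, limit read from the data; inconclusive = mean inhibition reaches the set limit but some replicate falls short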;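 note: 0% = DMSO neutral controls and 100% = 20 µM radicicol positive controls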
HIV Env fusion: HIV envelope-mediated fusion inhibition; HeLa-JRFL Env/CEM21 cell fusion, luciferase; inhibition, % at 12.3 µM; actives 1.1% (n = 360,000); AID 651610;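 active = mean replicate inhibition score of at least 50 and every replicate individually at or above 50; inconclusive = only one of the two criteria met; inactive = mean below 50 and not all replicates reaching 50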;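 note: 0% = plate neutral controls and 100% = maraviroc near 300 nM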
N-glyco inh: N-linked glycosylation inhibition; D54 ERlucT glycosylation luciferase reporter, 24 h; percent of 100 nM tunicamycin response; reporter increase, % at 12.5 µM; actives 0.23% (n = 360,000); AID 588692;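 active = mean luciferase reporter signal, scaled so untreated is 0 and the glycosylation-blocking control 100, at or above a set limit in every replicate; inconclusive = mean reaches the limit but not every replicate does; inactive = mean below the limit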;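 note: luciferase carries N-glycosylation sites so blocking glycosylation raises the light; 0% = median of neutral control wells and 100% = median of 100 nM tunicamycin wells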
Arr AP2 block: inhibitors of human beta-arrestin and AP2 interaction; inhibition, % at 10 µM; AID 504490; actives 0.31% (n = 340,000); FITC-arrestin peptide / GST-AP2 beads, flow cytometry; AP2 beta2 appendage carries R879A mutation;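 active = inhibition above a set limit, near 3 SD of compounds lacking own fluorescence, cut at about 54% in these data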;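 note: plate controls were DMSO wells for no effect and 5 µM unlabelled arrestin peptide for full effect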
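Test system: GST-tagged AP2 beta2-adaptin appendage (R879A) on 4 µm glutathione beads; also added: fluorescein-tagged arrestin peptide at 50 nM final; timing: 12 min plus 1 h, RT; signal: flow cytometry, FL1 (488/535 nm); read-out: percent drop in bead-associated FITC signal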
PAX8 reporter: inhibitors of PAX8 transcriptional activity in RMG-I cells; RMG-I TPO-luciferase reporter, SteadyGlo, 24 h; inhibition, % at 12.6 µM; actives 1.2% (n = 360,000); AID 652154;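 active = mean replicate inhibition at least 60% with every replicate also reaching 60%; inconclusive = only one of the two criteria is met; inactive = mean below 60% and not all replicates reaching 60%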;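 note: luciferase light reporting Pax8 driven TPO promoter activity; plate controls were median of neutral control wells for no effect and mitoxantrone controls for full effect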
* hit, by the source's call; i = inactive; ? = inconclusive; nt = not tested or not shown; [ ] = dose if it differs, or a comment. Rows were chosen to be rich in hits. Some 2.3% of all compounds tested hit in one or more screens of this group.

SMILES | Rtt109 Vps75 | PfHsp90 set2 | HIV Env fusion | N-glyco inh | Arr AP2 block | PAX8 reporter
C[C@H]1CN([C@@H](C)CO)S(=O)(=O)c2ccc(-c3ccccc3)cc2O[C@H]1CN(C)Cc1ccccc1 | nt | nt | 55*[16.7 µM] | nt | nt | nt
O=C(NC12CC3CC(CC(C3)C1)C2)c1ccccc1 | 4 | 7 | 9 | -2 | -16 | -19
C[C@@H]1CN([C@@H](C)CO)C(=O)Cc2cc(NS(=O)(=O)c3ccc(Cl)cc3)ccc2O[C@H]1CN(C)Cc1ccc(-c2ccccc2)cc1 | nt | nt | 23[16.7 µM] | nt | nt | 69*
C[C@H](CO)N1C[C@H](C)[C@@H](CN(C)C(=O)c2ccccn2)Oc2cc(C#Cc3ccccc3)ccc2S1(=O)=O | nt | nt | -25[16.7 µM] | nt | nt | -12
CC1CCN(C(=O)c2ncn3c2C(=O)NC[C@@H]3C)CC1 | nt | nt | 101* | nt | nt | 1
NC(=O)CC(NC(=O)c1ccccc1)c1ccc(N2CCCCCCC2)c([N+](=O)[O-])c1 (centres undefined) | -2 | 3 | 10 | 1 | 1 | 19
O=C1[C@@H]2Cc3c([nH]c4ccccc34)C(c3ccc([N+](=O)[O-])cc3)N2C(=O)CN1C1CC1 (some centres undefined) | 6 | -3 | 24 | 43* | -4 | 16
CCNC(=O)C1CCCN(C(=O)c2cccc(Cl)c2)CC1 (centres undefined) | nt | nt | -11 | 1 | nt | -20
Cc1ccc(-c2noc(CCCC(=O)Nc3cccnc3)n2)cc1 | 0 | nt | 64* | 0 | 10 | -21
COc1cccc(S(=O)(=O)N[C@@H]2CC[C@@H](CC(=O)NCc3ccc(Cl)cc3)O[C@H]2CO)c1 | nt | nt | 13[16.7 µM] | nt | nt | 3
CCC(=O)OCC(=O)N=c1sccn1Cc1ccccc1Cl | -13 | 3 | 9 | 1 | -7 | 9
CCCC1C(=O)Nc2ccccc2N1C(=O)c1cccc(C)c1 (centres undefined) | 18 | 7 | 52 | -2 | -2 | -31
COC(=O)c1nc(-c2ccccc2)oc1N(C)C | nt | nt | -26 | -1 | 22 | -2
COc1ccc(C(=O)N/N=C(\c2ccccc2)c2ccccn2)cc1 | 5 | 14 | 43 | -11 | 34 | 57
CC#CCN(CC#CC)S(=O)(=O)c1ccc(-n2cnnn2)c(OC)c1 | 54* | 20 | -1 | 4 | 9 | nt
CCCNC(=O)N1C[C@@H]2[C@H](c3ccccc31)[C@H](CO)N2C(=O)Nc1ccc(F)cc1 | nt | nt | nt | nt | nt | -2
CO[C@H]1CN(C)C(=O)c2ccc(NC(=O)C3CC3)cc2OC[C@H](C)N(Cc2cc(F)ccc2F)C[C@@H]1C | nt | nt | 81*[16.7 µM] | nt | nt | nt
CC(C)NC(=O)[C@@]1(c2ccc([N+](=O)[O-])cc2)CC(=O)N(CC23CC4CC(CC(C4)C2)C3)[C@@H]1c1ccc(CO)cc1 | nt | nt | -1[16.7 µM] | nt | nt | 15
c1ccc(-c2nc(-n3ccnc3)nc(-n3ccnc3)n2)cc1 | -3 | nt | -123 | 27* | -11 | nt
O=C(NCC[C@@H]1CC[C@H](NC(=O)C2CCCCC2)[C@@H](CO)O1)c1cc(Cl)cc(Cl)c1 | nt | nt | 6[16.7 µM] | nt | nt | 4
C=C1C(=O)O[C@@H]2[C@H]1[C@@H](OC(=O)/C(C)=C/C)C/C(C)=C\C(=O)/C=C(\C)[C@@H]2O | 5 | 3 | -141 | 8 | -4 | 98*
O=C(c1ccc2c(c1)OCO2)N1CC2(C1)[C@@H](c1ccccc1)[C@@H](CO)N2C(=O)C1CC1 | nt | nt | -29[16.7 µM] | nt | nt | -10
COC(=O)c1ccc(N2C(=O)CC(N(C)Cc3ccccc3)C2=O)cc1 (centres undefined) | 0 | 104* | nt | 3 | 3 | nt
CC(=O)Nc1ccc(S(=O)(=O)N2CCC(C(=O)c3ccc(Cl)cc3)CC2)cc1 | 17 | -9 | 56* | -4 | 2 | 18
CCC(=O)N1CCN(c2ccc(-n3c(=O)ccc4cnc5ccc(-c6cnc7ccccc7c6)cc5c43)cc2C(F)(F)F)CC1 | nt | nt | 59* | nt | nt | 71*
SMILES | Rtt109 Vps75 | PfHsp90 set2 | HIV Env fusion | N-glyco inh | Arr AP2 block | PAX8 reporter
O=C(Nc1cccc(NC(=O)c2ccccc2Cl)c1)c1ccc([N+](=O)[O-])o1 | 19 | -19 | -27 | -17 | 31 | 98*
O=C(/C=C/c1cn(CC(O)CN2CCCCC2)c2ccccc12)c1cccs1 (centres undefined) | 4 | -15 | nt | 4 | 8 | -6
CCOC(=O)c1sc(NC(=O)Nc2ccc(Cl)cc2)cc1C | -5 | -4 | 74* | -2 | 2 | -25
Cc1noc(C)c1S(=O)(=O)N(C)C[C@H]1OCCCC[C@H](C)Oc2ccc(NS(=O)(=O)c3ccc(Cl)cc3)cc2C(=O)N([C@H](C)CO)C[C@@H]1C | nt | nt | 11[16.7 µM] | nt | nt | 70*
CCS(=O)(=O)c1ccc(N=Nc2ccc(O)c3ncccc23)c(OC)c1 | 23 | 59 | 66* | -17 | -10 | 97*
C[C@@H]1CCCCO[C@H](CN(C)Cc2ccc(Cl)c(Cl)c2)[C@H](C)CN([C@@H](C)CO)C(=O)c2cc(NS(=O)(=O)c3ccc(F)cc3)ccc2O1 | nt | nt | nt | nt | nt | 57
C[C@@H]1CN([C@H](C)CO)C(=O)c2ccccc2-c2ccccc2CO[C@@H]1CN(C)S(=O)(=O)c1ccsc1 | nt | nt | 9[16.7 µM] | nt | nt | 3
COc1cccc(S(=O)(=O)N(C)C[C@@H]2OCc3ccccc3-c3ccccc3C(=O)N([C@@H](C)CO)C[C@@H]2C)c1 | nt | nt | 33[16.7 µM] | nt | nt | 91*
Cc1ccc(COC[C@H](CC(C)C)N2CCN(C(=O)c3cccc(C(F)(F)F)c3)CCC2=O)cc1 | nt | nt | 2 | nt | nt | 5
CC(C)C[C@@H](COCc1ccc(C(F)(F)F)cc1)N1CCN(C(=O)c2ccc(C(F)(F)F)cc2)CCC1=O | nt | nt | 46 | nt | nt | 18
CC(=O)Nc1ccccc1OCC(=O)N(Cc1ccccc1)C(C)C | -9 | 10 | 61* | 0 | 7 | 20
COc1ccc(N2C(=O)N3[C@H](c4ccc(Br)cc4)[C@@H]4C(=O)N(C(C)(C)C)C(=O)[C@@H]4[C@]3(Cc3ccccc3)C2=O)cc1 | 0 | -32 | 26 | -1 | 32 | -3
C[C@@H]1CN([C@@H](C)CO)C(=O)c2cc(C3=CCCCC3)cnc2O[C@@H]1CN(C)C(=O)NC1CCCC1 | nt | nt | -2[16.7 µM] | nt | nt | nt
O=C(CN1C(=O)NC2NC(=O)NC21)N/N=C/c1ccccc1O (centres undefined) | 17 | 2 | -1 | 0 | -8 | -14
C[C@@H]1CCCCO[C@@H](CN(C)Cc2ccc(Cl)c(Cl)c2)[C@H](C)CN([C@H](C)CO)C(=O)c2cc(NS(=O)(=O)c3ccc(F)cc3)ccc2O1 | nt | nt | 30[16.7 µM] | nt | nt | 85*
C[C@H]1CCCCO[C@H](CN(C)Cc2ccc(Cl)c(Cl)c2)[C@@H](C)CN([C@@H](C)CO)C(=O)c2cc(NC(=O)c3ccccc3)ccc2O1 | nt | nt | 13[16.7 µM] | nt | nt | 67*
COc1ccc(Cl)cc1NC(=O)Nc1cnccn1 | 1 | -14 | 71* | 0 | -2 | 10
CN(C)CCCNC(=O)C[C@@H]1CC[C@@H]2[C@H](COc3ccc(NC(=O)C4CCC4)cc3C(=O)N2C)O1 | nt | nt | nt | nt | nt | -11
COc1cc2sc3ccc(C#Cc4ccccn4)cc3c(=O)c2cc1OC | -5 | -3 | 56* | -1 | -13 | 23
